Screening data from PubChem.
Shown are actives, neighbours in structure and some others; about 3.8% of the full set was active somewhere.
CSC inhib = blocks cancer stem cells; cancer stem cell-like cells viability, luminescence; inhibition, % at 7.5 µM; 300,000 compounds, 1.1% hits; in the data active means inhibition above about 75%; tested in HMLE shEcad cells
MC4R antag cAMP = antagonists of human melanocortin 4 receptor (MC4R); P32245; 360,000 compounds, 0.48% hits; inhibition, % at 6.5 µM; AID 540295; MC4R-expressing cells, MTII-stimulated cAMP, LANCE TR-FRET;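 active means inhibition above its plate's cutoff, the mean of tested wells on that plate plus 3 SD, cut at about 29% in these data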
Target sequence (P32245 whole entry, looked up): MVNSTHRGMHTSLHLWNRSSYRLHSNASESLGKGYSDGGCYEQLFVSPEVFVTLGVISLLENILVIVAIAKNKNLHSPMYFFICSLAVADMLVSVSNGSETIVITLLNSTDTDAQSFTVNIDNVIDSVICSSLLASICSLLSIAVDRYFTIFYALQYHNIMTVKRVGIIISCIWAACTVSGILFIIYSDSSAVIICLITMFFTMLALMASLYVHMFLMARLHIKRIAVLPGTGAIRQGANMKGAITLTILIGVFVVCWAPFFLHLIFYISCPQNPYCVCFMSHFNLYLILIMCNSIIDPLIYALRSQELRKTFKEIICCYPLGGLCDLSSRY
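System: U2OS-MC4R stable cell line; Technique: Eu-cAMP/anti-cAMP TR-FRET, emission 671 nm; Repeats: single well per compound; Also added: Melanotan II; Dosing: one concentration, 6.5 µM nominal; Schedule: 30-min compound, 1-h challenge, 1-h detection, room temperature.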
MC4R ag barr = human MC4R agonism via beta-arrestin | P32245 | U2OS MC4R beta-arrestin complementation, luminescence; percent of melanotan II response, DMSO zero | activation, % at 8.9 µM | AID 540308 | 360,000 compounds, 0.98% hits;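 active means activation above a per-plate cutoff, the mean activation of sample wells on that plate plus 3 SD, cut at about 8% in these data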
TMEM16A inh = mouse TMEM16A channel inhibition, primary screen; Q8BHY3; HEK293 TMEM16A/YFP iodide influx fluorescence, ionomycin; normalized B-score (activity score, 25-100; higher = stronger inhibition) at 10 µM; 310,000 compounds, 1.2% hits; AID 588511;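 active means ratio plate-corrected score three or more library SD toward inhibition, starting fluorescence score within five deviations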;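 further: score derived from kinetic fluorescence span divided by baseline fluorescence per well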
TMEM16A act = mouse TMEM16A channel activation, primary screen; 340,000 compounds, 0.3% hits; AID 623877; B-score at 10 µM; Q8BHY3; HEK293 TMEM16A/YFP-H148Q/I152L, iodide quench fluorescence; active compounds read low;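 active means fluorescence-ratio B-score plate-corrected deviation score at least 3 library SD below zero, with starting fluorescence score within 5 deviations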;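 further: channel opened by trigger with iodide after compound preincubation; score built on the fluorescence ratio of max minus min over baseline; more negative score means more quench and so TMEM16A activation or potentiation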
Beta cell apopt = beta cell apoptosis inhibition; INS-1E cytokine-induced death, ATP luminescence, 48 h; percent of positive-control rescue, neutral wells zero; protection from apoptosis, % (no concentration beside the values); 300,000 compounds, 0.8% hits; AID 435005;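 active means Every replicate reaches about 75%, or at least half do and their mean reaches it too, limit read from the data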;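 further: higher means more ATP so stronger rescue from cytokine killing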
Each line names hits and unclear results; the compound was inactive in the other large screens.

Cc1sc2ncnc(N3CCN(S(=O)(=O)c4ccc(C(C)(C)C)cc4)CC3)c2c1C	Beta cell apopt 124 (no result: TMEM16A inh)
CCN(C(=O)COC(=O)CCCOc1ccc(Cl)cc1C)c1c(N)n(Cc2ccccc2)c(=O)[nH]c1=O	none (no result: CSC inhib, TMEM16A inh, Beta cell apopt)
COC(=O)c1ccc(CNC(=O)Cn2cnc3c(SC)nc(N)nc32)cc1	none (no result: CSC inhib, TMEM16A inh)
COc1ccc(C(CCN2CCCCC2)c2c(OC)cc(OC)c3c(-c4ccccc4)cc(=O)oc23)cc1 (stereo unspecified)	Beta cell apopt 86
Cc1ccc(N(CC(=O)NC(C)c2ccccc2)S(=O)(=O)c2c(C)noc2C)cc1 (stereo unspecified)	none
COc1ccc(OC)c(NC(=O)C2CCCN(S(C)(=O)=O)C2)c1 (stereo unspecified)	none
N#CC1=C(SCC(=O)c2ccc(Br)cc2)NC2=C(C(=O)CCC2)C1c1ccco1 (stereo unspecified)	CSC inhib 91.3 (no result: Beta cell apopt)
O=C(CSc1n[nH]c(-c2cccs2)n1)NC1CCS(=O)(=O)C1 (stereo unspecified)	none
O=C(COC(=O)c1ccc2ccccc2n1)Nc1ncc(C(F)(F)F)cc1Cl	none (no result: CSC inhib)
CCCOC(=O)c1ccc(Oc2c(-c3ccc(O)cc3O)n[nH]c2C)cc1	CSC inhib 117, TMEM16A inh 25
O=C(COC(=O)c1ccccn1)Nc1ccc(S(=O)(=O)N2CCOCC2)cc1	TMEM16A inh 25 (no result: CSC inhib)
O=c1[nH]c(/C=C/c2ccccc2[N+](=O)[O-])nc2ccccc12	MC4R ag barr 8.8
Cc1noc(C)c1S(=O)(=O)N(C)C[C@H]1Oc2c(NS(=O)(=O)c3cn(C)cn3)cccc2C(=O)N([C@H](C)CO)C[C@@H]1C	none (no result: CSC inhib, TMEM16A inh, TMEM16A act, Beta cell apopt)
COc1ccccc1OCc1nnc(SCC(=O)c2cc(Cl)ccc2OC)o1	TMEM16A inh 100
COc1ccc(NC(=O)C2(C)CCN2Cc2ccc(OC(F)(F)F)cc2)cc1OC (stereo unspecified)	none (no result: CSC inhib, TMEM16A inh, TMEM16A act, Beta cell apopt)
Cc1ccc(C(C)C)c(OCC(O)CN2CCc3ccccc3C2)c1 (stereo unspecified)	Beta cell apopt 98
Cc1ccc(C(=O)CN(C(=O)c2ccc(Cl)c(Cl)c2)N2C(=O)C3CCCCC3C2=O)cc1C (stereo unspecified)	TMEM16A act -5.5
O=C(Nc1cccc(/C=C/c2nc3ccccc3c(=O)[nH]2)c1)c1ccccc1Cl	none
Oc1ccccc1N=Nc1nc(-c2ccccc2)c(-c2ccccc2)[nH]1	Beta cell apopt 86 (no result: CSC inhib)
CCN(CC)Cc1c(C(=O)N/N=C/c2cccc3ccccc23)nnn1-c1nonc1N	none
COc1ccc(OC)c(NP2(=O)OCC(C)([N+](=O)[O-])CO2)c1 (stereo unspecified)	none (no result: CSC inhib, TMEM16A inh, Beta cell apopt)
Cc1ccc(C(C#N)c2ccc(C(=O)c3ccc(F)cc3)cc2)cc1 (stereo unspecified)	TMEM16A inh 25
O=C(Nc1cccc(Cl)c1)N1CCN2C(=O)c3ccccc3C12c1ccccc1 (stereo unspecified)	TMEM16A inh 25
COc1cccc(-c2nnn(CC(=O)Nc3ccc(C)cc3C)n2)c1OC	TMEM16A inh 25
C/C(=N\NC(=O)CNc1cccc(C(F)(F)F)c1)c1ccc(Br)cc1	MC4R ag barr 8.3
O=C(Nc1nc(-c2ccccn2)cs1)c1cccc(S(=O)(=O)N2CCOCC2)c1	none (no result: TMEM16A inh)
Cc1nc(N2CCN(C(=O)c3ccco3)CC2)c2c3c(sc2n1)CC(C)CC3 (stereo unspecified)	Beta cell apopt 80.4
CCn1c(SCC(=O)N2CCN(c3ccc(F)cc3)CC2)nc2ccccc2c1=O	CSC inhib 77
Cc1ccsc1/C=N/NC(=O)c1cc(-c2ccncc2)nc2ccccc12	CSC inhib 78, TMEM16A act -5
COc1cc(/C=C/c2ccc3cccc(OC)c3n2)c(OC(C)=O)c([N+](=O)[O-])c1	CSC inhib 78
CCOC(=O)C1CCCN(S(=O)(=O)c2ccc(S(=O)(=O)N3CCCC3)cc2)C1 (stereo unspecified)	none
Cc1ccc(NC(=O)COc2ccc(N(C)C(=O)C(C)(C)C)cc2)cc1S(=O)(=O)N1CCCCC1	Beta cell apopt 115 (no result: TMEM16A inh)
COc1cccc(-c2sc3ccc(OC)cc3c2C#CCCO)c1	CSC inhib 116.2 (no result: TMEM16A inh)
Clc1ccc(COc2cccc(CNCc3ccncc3)c2)cc1	TMEM16A inh 100
CCN(CC)S(=O)(=O)c1ccc(N2CCCCC2)c(NC(=O)C2CCN(C(=O)c3ccc(F)cc3)CC2)c1	none
COc1cccc(NC(=O)c2cccc(N3C(=O)C4C5C=CC(C5)C4C3=O)c2)c1 (stereo unspecified)	TMEM16A inh 25
CCc1ncc(C)[nH]1	none (no result: MC4R antag cAMP, MC4R ag barr, TMEM16A act)
CCn1c(=O)cc(OCC(=O)NCc2cccs2)c2ccccc21	none
CCN(CC)S(=O)(=O)c1cc(NC(=O)c2ccc(-n3cncn3)c([N+](=O)[O-])c2)ccc1C	TMEM16A inh 100 (no result: Beta cell apopt)
Nc1cc(=O)[nH]c(SCC(=O)NC2CCCCCCC2)n1	none (no result: TMEM16A inh)
CN(C)S(=O)(=O)Oc1cccc(C(=O)Nc2ccc(Cl)cc2)c1	TMEM16A inh 100
COc1cccc(C(=O)COC(=O)c2ccc(NC(=O)c3ccccc3)cc2)c1	MC4R ag barr 8.7
Cc1nc(C(F)(F)F)c(C(=O)N/N=C(\N)c2ccccn2)s1	Beta cell apopt 77
CCOC(=O)c1c(C)[nH]c(C(=O)CSc2ccccc2)c1C	MC4R ag barr 8.4
C[C@@H]1CN([C@@H](C)CO)S(=O)(=O)c2ccc(Br)cc2O[C@H]1CN(C)C(=O)Nc1ccc2c(c1)OCO2	none (no result: CSC inhib, TMEM16A inh, TMEM16A act, Beta cell apopt)
CCCCCCC[C@@H](C/C=C/CCC(=O)N(C)C/C(=C/Cl)C/C(=C\C(=O)N1C[C@H](O)CC1=O)OC)OC	none (no result: CSC inhib, TMEM16A inh, TMEM16A act, Beta cell apopt)
Cc1nc2ccc(NS(=O)(=O)c3ccc4c(c3)OCCO4)cc2s1	Beta cell apopt 123
Cc1ccc(S(=O)(=O)N(C)C)cc1NC(=O)C1CCCCN1S(=O)(=O)c1ccccc1 (stereo unspecified)	none (no result: TMEM16A inh)
N#CC1=C(N)NC(SCc2ccc(Cl)cc2)=C(C#N)C12CCCCC2	TMEM16A inh 100
CCc1nc2c(OCc3cccc(Cl)c3)cccn2c1N(C)C(C)=O	none (no result: CSC inhib, TMEM16A inh, TMEM16A act, Beta cell apopt)
C=C(CC1([C@@H](NP(=O)(c2ccccc2)c2ccccc2)[C@H]2C[C@@H]2CCCC)CC1)c1ccccc1	CSC inhib 123
CCCCCCCC[n+]1c(C)n(-c2ccccc2)c2ccc(NC(C)=O)cc21	Beta cell apopt 102
CCNC(=S)N1CCC(Cc2ccccc2)CC1	TMEM16A act -4.8
CC(=O)C1=C(C)NC(SCC(=O)c2ccc(Cl)cc2Cl)=C(C#N)C1c1ccco1 (stereo unspecified)	Beta cell apopt 104.6
CCOC(=O)c1c(C)[nH]c(C(=O)COC(=O)CCSc2ccccc2)c1C	none
C(=N\Nc1nc2ccccc2[nH]1)/c1ccc2c(c1)OCO2	none (no result: CSC inhib, TMEM16A inh, Beta cell apopt)
Nc1ccc(C(=O)N/N=C/c2sc(N3CCOCC3)nc2-c2ccccc2)cc1	none
C[C@H]1[C@H](C)CC[C@]2(C(=O)O)CC[C@]3(C)C(=CC[C@@H]4[C@@]5(C)CC[C@H](O)C(C)(C)[C@@H]5CC[C@]43C)[C@H]12	none
Clc1ccc(Cc2ccc(Cl)nn2)c(Cl)c1	none
